# Measured values taken from ChEMBL document CHEMBL4689842, “EUbOPEN Chemogenomics Library wave 1” (2021).
# System: U2OS
# Experiment: Multiplex assay against U2OS
# Assay type: toxicity, cell-based
# Settings: human
# How it was run: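 Live cells carried four stains from seeding: Hoechst33342, BioTracker Green Microtubule Cytoskeleton Dye, MitoTracker Red and Annexin V Alexa Fluor 680. They were imaged on a CQ1 microscope at 37°C and 5% CO2 after compound addition. Using CellPathfinder machine-learning gating, cells were split into Hoechst high-intensity objects or normal cells, normal cells into healthy, pyknosed or fragmented nuclei, and pyknosed cells into mitotic or apoptotic; tubulin, mitochondrial-mass and membrane-permeability phenotypes are per cents of healthy-nucleus cells.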
# [1] = 12 h, 1 µM, compound concentration 1 uM, replicate 1
# [2] = 12 h, 1 µM, compound concentration 1 uM, replicate 2
# [3] = 12 h, 10 µM, compound concentration 10 uM, replicate 1
# [4] = 12 h, 10 µM, compound concentration 10 uM, replicate 2
# [5] = 24 h, 1 µM, compound concentration 1 uM, replicate 1
# [6] = 24 h, 1 µM, compound concentration 1 uM, replicate 2
# [7] = 24 h, 10 µM, compound concentration 10 uM, replicate 1
# [8] = 24 h, 10 µM, compound concentration 10 uM, replicate 2
# [9] = 48 h, 1 µM, compound concentration 1 uM, replicate 1
# [10] = 48 h, 1 µM, compound concentration 1 uM, replicate 2
# [11] = 48 h, 10 µM, compound concentration 10 uM, replicate 1
# [12] = 48 h, 10 µM, compound concentration 10 uM, replicate 2
compound,measurement,setting,value
CN(C)CC#Cc1ccc(OCCCc2sc(N3CCc4cccc(C(=O)Nc5nc6ccccc6s5)c4C3)nc2C(=O)O)c(F)c1 [A-1155463],Population Apoptotic (%),[1],63%
same,Population Fragmented Nuclei (%),[1],13%
same,Population Healthy Nuclei (%),[1],65%
same,Population Hoechst High Intensity Objects (%),[1],12%
same,Population Membrane Permeable-Phenotype (%),[1],14%
same,Population Mitochondria Different-Phenotype (%),[1],14%
same,Population Mitotic Cells (%),[1],36%
same,Population Normal (%),[1],87%
same,Population Pyknosed Nuclei (%),[1],21%
same,Population Tubulin-Different-Phenotype (%),[1],11%
same,Total Cell Count,[1],175
same,Population Apoptotic (%),[2],66%
same,Population Fragmented Nuclei (%),[2],39%
same,Population Healthy Nuclei (%),[2],53%
same,Population Hoechst High Intensity Objects (%),[2],4%
same,Population Membrane Permeable-Phenotype (%),[2],13%
same,Population Mitochondria Different-Phenotype (%),[2],31%
same,Population Mitotic Cells (%),[2],33%
same,Population Normal (%),[2],95%
same,Population Pyknosed Nuclei (%),[2],7%
same,Population Tubulin-Different-Phenotype (%),[2],27%
same,Total Cell Count,[2],86
same,Population Apoptotic (%),[3],61%
same,Population Fragmented Nuclei (%),[3],25%
same,Population Healthy Nuclei (%),[3],55%
same,Population Hoechst High Intensity Objects (%),[3],6%
same,Population Membrane Permeable-Phenotype (%),[3],8%
same,Population Mitochondria Different-Phenotype (%),[3],15%
same,Population Mitotic Cells (%),[3],38%
same,Population Normal (%),[3],93%
same,Population Pyknosed Nuclei (%),[3],19%
same,Population Tubulin-Different-Phenotype (%),[3],13%
same,Total Cell Count,[3],189
same,Population Apoptotic (%),[4],86%
same,Population Fragmented Nuclei (%),[4],33%
same,Population Healthy Nuclei (%),[4],42%
same,Population Hoechst High Intensity Objects (%),[4],5%
same,Population Membrane Permeable-Phenotype (%),[4],24%
same,Population Mitochondria Different-Phenotype (%),[4],16%
same,Population Mitotic Cells (%),[4],13%
same,Population Normal (%),[4],94%
same,Population Pyknosed Nuclei (%),[4],23%
same,Population Tubulin-Different-Phenotype (%),[4],25%
same,Total Cell Count,[4],133
same,Population Apoptotic (%),[5],47%
same,Population Fragmented Nuclei (%),[5],19%
same,Population Healthy Nuclei (%),[5],58%
same,Population Hoechst High Intensity Objects (%),[5],5%
same,Population Membrane Permeable-Phenotype (%),[5],11%
same,Population Mitochondria Different-Phenotype (%),[5],15%
same,Population Mitotic Cells (%),[5],52%
same,Population Normal (%),[5],94%
same,Population Pyknosed Nuclei (%),[5],21%
same,Population Tubulin-Different-Phenotype (%),[5],6%
same,Total Cell Count,[5],222
same,Population Apoptotic (%),[6],50%
same,Population Fragmented Nuclei (%),[6],36%
same,Population Healthy Nuclei (%),[6],54%
same,Population Hoechst High Intensity Objects (%),[6],7%
same,Population Membrane Permeable-Phenotype (%),[6],13%
same,Population Mitochondria Different-Phenotype (%),[6],32%
same,Population Mitotic Cells (%),[6],50%
same,Population Normal (%),[6],92%
same,Population Pyknosed Nuclei (%),[6],9%
same,Population Tubulin-Different-Phenotype (%),[6],28%
same,Total Cell Count,[6],92
same,Population Apoptotic (%),[7],58%
same,Population Fragmented Nuclei (%),[7],20%
same,Population Healthy Nuclei (%),[7],51%
same,Population Hoechst High Intensity Objects (%),[7],5%
same,Population Membrane Permeable-Phenotype (%),[7],13%
same,Population Mitochondria Different-Phenotype (%),[7],23%
same,Population Mitotic Cells (%),[7],41%
same,Population Normal (%),[7],94%
same,Population Pyknosed Nuclei (%),[7],27%
same,Population Tubulin-Different-Phenotype (%),[7],12%
same,Total Cell Count,[7],194
same,Population Apoptotic (%),[8],81%
same,Population Fragmented Nuclei (%),[8],32%
same,Population Healthy Nuclei (%),[8],45%
same,Population Hoechst High Intensity Objects (%),[8],10%
same,Population Membrane Permeable-Phenotype (%),[8],20%
same,Population Mitochondria Different-Phenotype (%),[8],14%
same,Population Mitotic Cells (%),[8],18%
same,Population Normal (%),[8],89%
same,Population Pyknosed Nuclei (%),[8],22%
same,Population Tubulin-Different-Phenotype (%),[8],21%
same,Total Cell Count,[8],135
same,Population Apoptotic (%),[9],67%
same,Population Fragmented Nuclei (%),[9],24%
same,Population Healthy Nuclei (%),[9],46%
same,Population Hoechst High Intensity Objects (%),[9],10%
same,Population Membrane Permeable-Phenotype (%),[9],7%
same,Population Mitochondria Different-Phenotype (%),[9],18%
same,Population Mitotic Cells (%),[9],32%
same,Population Normal (%),[9],89%
same,Population Pyknosed Nuclei (%),[9],29%
same,Population Tubulin-Different-Phenotype (%),[9],10%
same,Total Cell Count,[9],285
same,Population Apoptotic (%),[10],77%
same,Population Fragmented Nuclei (%),[10],28%
same,Population Healthy Nuclei (%),[10],51%
same,Population Hoechst High Intensity Objects (%),[10],5%
same,Population Membrane Permeable-Phenotype (%),[10],19%
same,Population Mitochondria Different-Phenotype (%),[10],43%
same,Population Mitotic Cells (%),[10],22%
same,Population Normal (%),[10],94%
same,Population Pyknosed Nuclei (%),[10],20%
same,Population Tubulin-Different-Phenotype (%),[10],36%
same,Total Cell Count,[10],117
same,Population Apoptotic (%),[11],74%
same,Population Fragmented Nuclei (%),[11],26%
same,Population Healthy Nuclei (%),[11],32%
same,Population Hoechst High Intensity Objects (%),[11],9%
same,Population Membrane Permeable-Phenotype (%),[11],23%
same,Population Mitochondria Different-Phenotype (%),[11],38%
same,Population Mitotic Cells (%),[11],25%
same,Population Normal (%),[11],90%
same,Population Pyknosed Nuclei (%),[11],40%
same,Population Tubulin-Different-Phenotype (%),[11],11%
same,Total Cell Count,[11],246
same,Population Apoptotic (%),[12],81%
same,Population Fragmented Nuclei (%),[12],34%
same,Population Healthy Nuclei (%),[12],35%
same,Population Hoechst High Intensity Objects (%),[12],8%
same,Population Membrane Permeable-Phenotype (%),[12],57%
same,Population Mitochondria Different-Phenotype (%),[12],51%
same,Population Mitotic Cells (%),[12],18%
same,Population Normal (%),[12],91%
same,Population Pyknosed Nuclei (%),[12],29%
same,Population Tubulin-Different-Phenotype (%),[12],57%
same,Total Cell Count,[12],139
